Results published in PubChem BioAssay.
The source made the active and inactive calls.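 Rule for the calls, unless noted: active = viability at or below 10% of carrier control in both of two separate runs; inconclusive = viability at or below 10% in only one of the two runs; inactive = the rest.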

Assays:
[1] = target: Pantothenate synthetase (Mycobacterium tuberculosis (strain ATCC 25618 / H37Rv)) (UniProt P9WIL5); assay: Recombinant Mtb pantothenate synthetase (PanC) inhibitors, coupled enzyme, confirmatory (AID 375; call rule not given here;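 note: 0% = full reaction with vehicle and 100% = no enzyme background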); settings: coupled enzyme assay; at 10 µM, stronger effect = higher value
Pantothenate synthetase (Mycobacterium tuberculosis (strain ATCC 25618 / H37Rv)), sequence (P9WIL5 whole entry, looked up): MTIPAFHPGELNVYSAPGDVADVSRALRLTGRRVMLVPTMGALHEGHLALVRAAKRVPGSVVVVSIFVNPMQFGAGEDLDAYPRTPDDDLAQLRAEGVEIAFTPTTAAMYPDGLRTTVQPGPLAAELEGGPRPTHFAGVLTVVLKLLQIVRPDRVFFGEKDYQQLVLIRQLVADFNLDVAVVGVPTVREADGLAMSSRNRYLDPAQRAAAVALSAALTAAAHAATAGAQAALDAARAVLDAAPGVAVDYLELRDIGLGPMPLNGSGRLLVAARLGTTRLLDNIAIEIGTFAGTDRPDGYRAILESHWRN

[2] = reducers of endogenous Her2 protein level, primary screen, SKBR3 breast tumor cells, AlphaScreen, ATP viability (AID 461;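 active = Her2 level under about 52% in both replicate screens, with viability over 70% of control, limit read from the data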;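 for Her2 level: lower value means less Her2 protein in the cells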;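 for viability: percent of carrier control wells set as 100% viability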); settings: 18-24 h, measured here: SKBR3 viability, ATP luminescence, at 10 µM
[3] = target: Receptor tyrosine-protein kinase erbB-2 (Homo sapiens) (UniProt P04626); assay: as above; settings: 18-24 h, at 10 µM, stronger effect = lower value
Receptor tyrosine-protein kinase erbB-2 (Homo sapiens), sequence (P04626 whole entry, looked up): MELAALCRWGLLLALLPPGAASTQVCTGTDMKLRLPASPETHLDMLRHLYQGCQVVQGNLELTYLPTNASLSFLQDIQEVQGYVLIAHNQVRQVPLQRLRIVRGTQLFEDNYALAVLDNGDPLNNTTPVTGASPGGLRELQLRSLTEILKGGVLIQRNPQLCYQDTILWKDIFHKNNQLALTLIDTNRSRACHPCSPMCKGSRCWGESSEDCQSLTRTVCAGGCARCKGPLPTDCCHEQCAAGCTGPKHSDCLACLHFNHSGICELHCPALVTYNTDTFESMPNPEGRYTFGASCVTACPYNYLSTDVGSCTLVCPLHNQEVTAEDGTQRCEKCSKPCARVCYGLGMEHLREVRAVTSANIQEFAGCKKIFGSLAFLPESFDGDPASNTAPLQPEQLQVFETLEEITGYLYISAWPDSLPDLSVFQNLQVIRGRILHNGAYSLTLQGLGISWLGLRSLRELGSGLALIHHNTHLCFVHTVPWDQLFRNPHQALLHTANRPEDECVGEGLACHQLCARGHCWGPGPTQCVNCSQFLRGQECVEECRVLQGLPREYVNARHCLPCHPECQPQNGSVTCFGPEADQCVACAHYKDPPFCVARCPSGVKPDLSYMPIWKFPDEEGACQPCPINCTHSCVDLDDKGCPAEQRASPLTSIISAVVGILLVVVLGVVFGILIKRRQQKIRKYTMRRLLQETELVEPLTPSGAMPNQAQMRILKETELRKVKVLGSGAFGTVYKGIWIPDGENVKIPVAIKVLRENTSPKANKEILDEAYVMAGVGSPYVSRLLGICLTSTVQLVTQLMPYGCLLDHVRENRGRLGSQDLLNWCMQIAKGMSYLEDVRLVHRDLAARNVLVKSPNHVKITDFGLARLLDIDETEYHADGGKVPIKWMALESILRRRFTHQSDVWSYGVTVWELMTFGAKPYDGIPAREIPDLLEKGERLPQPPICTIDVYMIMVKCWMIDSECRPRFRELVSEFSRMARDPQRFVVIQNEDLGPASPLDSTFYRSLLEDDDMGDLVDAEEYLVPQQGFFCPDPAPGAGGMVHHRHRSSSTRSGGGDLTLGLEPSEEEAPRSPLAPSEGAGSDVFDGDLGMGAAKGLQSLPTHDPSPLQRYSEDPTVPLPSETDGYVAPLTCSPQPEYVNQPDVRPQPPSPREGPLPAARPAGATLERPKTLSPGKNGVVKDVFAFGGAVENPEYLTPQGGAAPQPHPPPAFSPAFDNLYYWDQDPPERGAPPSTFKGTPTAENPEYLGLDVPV

[4] = SK-BR-3 cell growth inhibitors, pilot screen, 24 h, human (AID 572); settings: SK-BR-3 viability, CellTiter-Glo luminescence, at 10 µM, stronger effect = lower value;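 note: compound exposure lasted between 18 and 24 h rather than exactly 24 h; 100% = carrier-treated control wells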
[5] = HUVEC growth inhibition – cell-based, human, primary screen (AID 575;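 active = viability at or below 30% in both replicate assays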;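 note: 100% = median of untreated cell wells with 0.1% DMSO on each plate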); settings: HUVEC proliferation, CellTiter-Glo luminescence, 72 h; at 10 µM; stronger effect = lower value
Procedure, shortened: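 material = primary HUVEC, no more than 12 passages | input = 1250 cells per well | controls = vehicle and MePR control wells | measured by = CTG luminescence | times = 72 h compound incubation | format = collagen-coated 384-well format | read-out = % viability vs DMSO wells | doses = single 10 µM dose, 0.1% DMSO, from 5x medium stock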

[6] = reversal of MRP1-mediated doxorubicin resistance, pilot screen, H69AR cells, doxorubicin co-treatment (AID 601;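 active = viability loss from added drug above about 55%, and viability with drug at most 40%, in both replicates, limit read from the data, passing the limit was not always enough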); settings: CellTiter-Glo, 72 h, at 10 µM; for differential viability (reversal): stronger effect = higher value
[7] = growth inhibitors of H69AR lung tumor, primary screen, human, duplicate replicates (AID 580;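 active = viability at or under a set limit in both replicates, limit being median viability minus 3 SD, cut at about 48% in these data, passing the limit was not always enough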;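 note: 100% = mean luminescence of untreated wells and 0% = no signal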); settings: H69AR lung tumor cells viability, ATP luminescence, 72 h; at 10 µM; stronger effect = lower value
[8] = 384-well plate pilot, post-Golgi transport modulator project, inhibition of yeast transport mutant growth (AID 636; in the data active = inhibition above about 31%); settings: absorbance 615 nm, about 18 h, stronger effect = higher value
[9] = growth suppression of yeast trafficking mutant, preliminary HTS, modulators of trafficking downstream of Golgi apparatus project, 1536-format plate, OD 615 nm (AID 637; in the data active = inhibition above about 30%); settings: yeast transport mutant growth, absorbance 615 nm, 18 h; stronger effect = higher value
[10] = H69AR cells + 2 uM doxorubicin, measured here: viability with 2 uM doxorubicin, stronger effect = lower value
[11] = H69AR cells, compound alone cytotoxicity

Structure (SMILES)	inhibition [1]	viability [2]	Her2 level [3]	viability [4]	viability [5]	differential viability (reversal) ([6]; H69AR cells + 2 uM doxorubicin)	viability [6, 10]	viability [6, 11]	viability [7]	inhibition [8]	inhibition [9]
Clc1ccc(COC(Cn2ccnc2)c2ccc(Cl)cc2Cl)c(Cl)c1 (stereo not drawn)	2% (inactive)	105%	20% (active)	105% (inactive)	9.27% (active)	-27.5% (inactive)	58.6%	31%			
Cc1ccc(C)c(NC(=O)CSc2nnc([C@@H](N)Cc3c[nH]c4ccccc34)o2)c1	6% (inactive)	101%	94.5% (inactive)	101% (inactive)	86.9% (inactive)	13.5% (inactive)	92.9%	106%	106% (inactive)	-5.2% (inactive)	-4.13% (inactive)
C[N+]1(C)[C@@H]2CC(OC(=O)[C@H](CO)c3ccccc3)C[C@H]1[C@@H]1O[C@@H]12 (stereo partly drawn)	0% (inactive)			97% (inactive)	101% (inactive)	8.56% (inactive)	97.7%	106%	106% (inactive)	-2.21% (inactive)	8.67% (inactive)
CCCCCCC(N)CC(=O)O (stereo not drawn)	0% (inactive)	106%	122% (inactive)	106% (inactive)	95.1% (inactive)	5.24% (inactive)	89.6%	94.8%	94.8% (inactive)	-1.69% (inactive)	-8.17% (inactive)
CN1CCC(OC(=O)C2c3ccccc3Oc3ccccc32)CC1	2% (inactive)	96.5%	96% (inactive)	96.5% (inactive)	64.3% (inactive)	0.945% (inactive)	85.5%	86.4%	86.4% (inactive)	-0.39% (inactive)	-5.16% (inactive)
Cc1nn(-c2ccccc2)c2c1CC1(C(=O)N(C)C(=O)N(C)C1=O)C1CCCCN21 (stereo not drawn)	0% (inactive)	97%	114% (inactive)	97% (inactive)	91.7% (inactive)	-12% (inactive)	96.7%	84.7%	84.7% (inactive)	-4.86% (inactive)	-2.13% (inactive)
Cc1ccc(S(=O)(=O)Cc2ccc(C(=O)N3CCC4(CC3)OCCO4)o2)cc1	0% (inactive)	75%	104% (inactive)	75% (inactive)	103% (inactive)	-3.13% (inactive)	93.7%	90.6%	90.6% (inactive)	7.37% (inactive)	-5.64% (inactive)
CCCCn1c(O)c(C(C)=NC(Cc2c[nH]c3ccccc23)C(=O)OC)c(=O)[nH]c1=O (stereo not drawn)	1% (inactive)			91% (inactive)	84.5% (inactive)	2.8% (inactive)	93.7%	96.5%	96.5% (inactive)	-4.93% (inactive)	-2.1% (inactive)
Cc1ccccc1NC1=NCCCS1	3% (inactive)	106%	101% (inactive)	106% (inactive)	99.3% (inactive)	-1.09% (inactive)	96.1%	95.1%	95.1% (inactive)	-4.61% (inactive)	-0.67% (inactive)
CC[C@@H](CO)NC(=O)[C@@H]1C=C2c3cccc4c3c(cn4C)C[C@H]2N(C)C1	7% (inactive)			147% (inactive)	96.8% (inactive)	-1.17% (inactive)	96.6%	95.4%	95.4% (inactive)	1.17% (inactive)	-2% (inactive)
COC(=O)c1cncn1C(C)c1ccccc1 (stereo not drawn)	0% (inactive)	88.5%	80.5% (inactive)	88.5% (inactive)	108% (inactive)	6.07% (inactive)	88.9%	95%	95% (inactive)	-4.46% (inactive)	-5.25% (inactive)
COc1ccc(CN2CCN(c3ccccc3F)CC2)c(OC)c1	1% (inactive)	92%	88% (inactive)	92% (inactive)	91.1% (inactive)	42.5% (inactive)	85.4%	128%	128% (inactive)	-4.46% (inactive)	-0.98% (inactive)
CN1C(=O)CN=C(c2ccc(Cl)cc2)c2cc(Cl)ccc21	0% (inactive)			84% (inactive)	61.8% (inactive)	0.31% (inactive)	84.5%	84.8%	84.8% (inactive)	0.39% (inactive)	4.17% (inactive)
O=C(c1sc2ccccc2c1Cl)N1CCC2(CC1)OCCO2	0% (inactive)	90.5%	136% (inactive)	90.5% (inactive)	94.7% (inactive)	6.83% (inactive)	102%	109%	109% (inactive)	0.13% (inactive)	-7.5% (inactive)
OCCOCC#CCN1CCOCC1	0% (inactive)	102%	114% (inactive)	102% (inactive)	101% (inactive)	3.84% (inactive)	89.9%	93.8%	93.8% (inactive)	-1.45% (inactive)	1.31% (inactive)
O=C(Cn1ncc2c3ccccc3n(Cc3ccc(F)cc3)c2c1=O)N1CCC2(CC1)OCCO2	7% (inactive)			86% (inactive)	96% (inactive)	-9.23% (inactive)	98.4%	89.2%	89.2% (inactive)	-5.41% (inactive)	-2.55% (inactive)
